This is an account of results in ChEMBL document CHEMBL1133943, “N-hydroxyl derivatives of guanidine based drugs as enzymatic NO donors” (Bioorg Med Chem Lett, 2001).

Type in all cases: functional
Assay [1] has as its target Nitric oxide synthase 1 (Rattus norvegicus) (UniProt P29476). The assay is described as follows: NO releasing ability of compound measured through formation of nitrite using nNOS (nitric oxide synthases). Put shortly:
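Purified nNOS (0.5 unit) incubated with 1 mM substrate in 50 mM HEPES pH 7.4, 500 µL final volume. Mix held 100 µM NADPH, 4 µM FAD, 4 µM FMN, 6 µM BH4, 400 µM DTT, SOD, catalase, 1 mM CaCl2 and 10 µg/mL CaM; shaken at 37 °C. Ethanol quench, then Griess nitrite read at 548 nm against NaNO2 calibration without enzyme. L-arginine as control.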

The target in assay [2] is Nitric oxide synthase, inducible (Homo sapiens) (UniProt P35228). The assay is described as follows: NO releasing ability of compound measured through formation of nitrite using iNOS (nitric oxide synthases). The gist of the method: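 Purified iNOS (0.5 unit) incubated with 1 mM substrate in 50 mM HEPES pH 7.4 with 100 µM NADPH, 4 µM FAD, 4 µM FMN, 6 µM BH4, 400 µM DTT, SOD, catalase and 1 mM magnesium acetate; shaken at 37 °C. Quenched with ethanol for ≥1 h at room temperature, then Griess reagent; A548 converted via NaNO2 calibration in enzyme-free mixtures.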
Nitric oxide synthase, inducible (Homo sapiens), sequence (P35228 whole entry): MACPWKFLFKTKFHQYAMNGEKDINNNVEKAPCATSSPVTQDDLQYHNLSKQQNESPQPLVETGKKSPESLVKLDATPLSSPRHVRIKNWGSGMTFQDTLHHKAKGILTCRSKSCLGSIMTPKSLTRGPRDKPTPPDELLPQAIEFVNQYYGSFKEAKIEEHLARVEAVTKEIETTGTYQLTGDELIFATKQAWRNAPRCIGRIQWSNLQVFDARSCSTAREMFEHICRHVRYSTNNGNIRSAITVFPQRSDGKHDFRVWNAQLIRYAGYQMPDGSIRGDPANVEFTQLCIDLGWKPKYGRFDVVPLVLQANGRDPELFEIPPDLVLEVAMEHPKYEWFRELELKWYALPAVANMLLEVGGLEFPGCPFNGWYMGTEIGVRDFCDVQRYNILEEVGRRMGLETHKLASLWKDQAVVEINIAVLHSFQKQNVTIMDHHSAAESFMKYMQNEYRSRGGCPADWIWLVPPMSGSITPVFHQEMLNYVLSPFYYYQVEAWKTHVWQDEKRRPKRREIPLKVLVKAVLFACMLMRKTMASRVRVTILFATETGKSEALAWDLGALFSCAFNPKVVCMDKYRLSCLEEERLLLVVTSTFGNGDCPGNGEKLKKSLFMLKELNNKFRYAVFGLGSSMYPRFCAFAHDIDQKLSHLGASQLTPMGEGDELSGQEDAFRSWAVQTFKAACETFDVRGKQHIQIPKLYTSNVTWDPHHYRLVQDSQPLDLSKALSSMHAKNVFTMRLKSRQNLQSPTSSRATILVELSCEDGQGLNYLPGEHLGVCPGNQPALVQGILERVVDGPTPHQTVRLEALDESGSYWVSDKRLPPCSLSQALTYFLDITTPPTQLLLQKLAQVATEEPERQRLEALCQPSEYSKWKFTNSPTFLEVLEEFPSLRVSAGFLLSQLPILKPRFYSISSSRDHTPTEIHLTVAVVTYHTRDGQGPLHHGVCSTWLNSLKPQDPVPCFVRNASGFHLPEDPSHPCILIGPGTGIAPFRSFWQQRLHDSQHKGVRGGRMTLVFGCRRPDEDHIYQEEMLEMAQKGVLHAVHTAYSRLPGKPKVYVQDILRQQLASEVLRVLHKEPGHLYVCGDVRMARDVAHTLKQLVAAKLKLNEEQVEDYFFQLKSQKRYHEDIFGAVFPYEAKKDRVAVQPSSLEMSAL

Assay [3] addresses Nitric oxide synthase 1 (Homo sapiens) (UniProt P29475). The assay is described as follows: NO releasing ability of compound measured through formation of nitrite using neuronal nitric oxide synthase. Put shortly:
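Incubation with nNOS (0.5 unit) in 50 mM HEPES pH 7.4 at 37 °C, shaken. Mixture: 1 mM substrate, 100 µM NADPH, 4 µM FAD, 4 µM FMN, 6 µM BH4, 400 µM DTT, 100 units SOD, 50 units catalase, 1 mM CaCl2, 10 µg/mL calmodulin. Quenched with ethanol, ≥1 h at room temperature, then Griess reagent, A548. Nitrite is quantified against NaNO2 standards made in enzyme-free mixtures. L-arginine is the reference substrate.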

Assay [4] can be described thus: Effect of incubation conditions on the formation of NO2 from the oxidation of compound in the presence of complete system. The gist of the method:
(§1)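 Base NOS reaction varied by component: 1 mM substrate, 50 mM HEPES pH 7.4, 100 µM NADPH, 4 µM FAD, 4 µM FMN, 6 µM BH4, 400 µM DTT, SOD, catalase, 0.5 unit NOS, shaken at 37 °C for the indicated time. Nitrite determined by Griess reaction after ethanol quench, absorbance 548 nm, with NaNO2 calibration curves lacking enzyme.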

The nature of assay [5]: Effect of incubation conditions on the formation of NO2 from the oxidation of compound in the presence of nNOS. The gist of the method:
as §1

Assay [6] is described as follows: Effect of incubation conditions on the formation of NO2 from the oxidation of compound in the presence of NO2-L-Arg. The gist of the method:
as §1

The nature of assay [7]: Effect of incubation conditions on the formation of NO2 from the oxidation of compound in the presence of NADPH. Put shortly:
as §1

Assay [8] in a line: Effect of incubation conditions on the formation of NO2 from the oxidation of compound in the presence of BH4. Put shortly:
as §1

Nitric oxide synthase 1 (Rattus norvegicus), sequence (P29476 whole entry): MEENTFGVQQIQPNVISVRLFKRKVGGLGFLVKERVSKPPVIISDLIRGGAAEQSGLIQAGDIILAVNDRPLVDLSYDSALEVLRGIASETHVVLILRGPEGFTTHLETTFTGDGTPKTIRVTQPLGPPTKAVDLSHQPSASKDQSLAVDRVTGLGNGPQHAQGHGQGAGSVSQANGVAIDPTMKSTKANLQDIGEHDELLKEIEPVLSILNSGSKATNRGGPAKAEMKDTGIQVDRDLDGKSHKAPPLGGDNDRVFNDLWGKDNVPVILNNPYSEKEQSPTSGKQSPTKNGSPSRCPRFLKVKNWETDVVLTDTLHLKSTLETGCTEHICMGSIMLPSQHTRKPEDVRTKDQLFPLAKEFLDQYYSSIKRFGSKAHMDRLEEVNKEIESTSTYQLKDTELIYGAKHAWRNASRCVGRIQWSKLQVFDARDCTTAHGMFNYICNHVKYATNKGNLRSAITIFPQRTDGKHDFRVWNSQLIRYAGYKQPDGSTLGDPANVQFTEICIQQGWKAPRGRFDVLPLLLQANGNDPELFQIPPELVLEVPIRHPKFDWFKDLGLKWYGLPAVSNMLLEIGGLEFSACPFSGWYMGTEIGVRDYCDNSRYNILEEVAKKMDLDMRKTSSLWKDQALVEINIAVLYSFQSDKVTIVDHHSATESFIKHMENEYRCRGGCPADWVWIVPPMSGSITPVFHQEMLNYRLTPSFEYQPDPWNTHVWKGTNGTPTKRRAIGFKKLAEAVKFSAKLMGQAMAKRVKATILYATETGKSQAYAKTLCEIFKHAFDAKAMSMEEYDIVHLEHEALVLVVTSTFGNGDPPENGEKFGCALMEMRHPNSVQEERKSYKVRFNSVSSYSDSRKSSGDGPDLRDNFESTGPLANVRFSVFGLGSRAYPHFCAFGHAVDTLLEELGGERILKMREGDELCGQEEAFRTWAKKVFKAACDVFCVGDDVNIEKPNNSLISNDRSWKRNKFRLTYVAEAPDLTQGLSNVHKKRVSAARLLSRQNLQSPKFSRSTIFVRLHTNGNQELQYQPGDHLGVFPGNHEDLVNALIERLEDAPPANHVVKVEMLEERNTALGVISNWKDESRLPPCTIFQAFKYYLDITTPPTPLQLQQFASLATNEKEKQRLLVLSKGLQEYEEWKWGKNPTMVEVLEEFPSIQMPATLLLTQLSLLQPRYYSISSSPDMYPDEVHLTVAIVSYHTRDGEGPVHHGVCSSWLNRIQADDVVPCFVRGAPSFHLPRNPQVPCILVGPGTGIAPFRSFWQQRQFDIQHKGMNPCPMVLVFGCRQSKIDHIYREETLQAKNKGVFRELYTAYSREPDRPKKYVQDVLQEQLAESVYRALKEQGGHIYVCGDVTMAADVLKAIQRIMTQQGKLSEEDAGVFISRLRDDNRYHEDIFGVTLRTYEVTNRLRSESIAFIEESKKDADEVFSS
Nitric oxide synthase 1 (Homo sapiens), sequence (P29475 whole entry): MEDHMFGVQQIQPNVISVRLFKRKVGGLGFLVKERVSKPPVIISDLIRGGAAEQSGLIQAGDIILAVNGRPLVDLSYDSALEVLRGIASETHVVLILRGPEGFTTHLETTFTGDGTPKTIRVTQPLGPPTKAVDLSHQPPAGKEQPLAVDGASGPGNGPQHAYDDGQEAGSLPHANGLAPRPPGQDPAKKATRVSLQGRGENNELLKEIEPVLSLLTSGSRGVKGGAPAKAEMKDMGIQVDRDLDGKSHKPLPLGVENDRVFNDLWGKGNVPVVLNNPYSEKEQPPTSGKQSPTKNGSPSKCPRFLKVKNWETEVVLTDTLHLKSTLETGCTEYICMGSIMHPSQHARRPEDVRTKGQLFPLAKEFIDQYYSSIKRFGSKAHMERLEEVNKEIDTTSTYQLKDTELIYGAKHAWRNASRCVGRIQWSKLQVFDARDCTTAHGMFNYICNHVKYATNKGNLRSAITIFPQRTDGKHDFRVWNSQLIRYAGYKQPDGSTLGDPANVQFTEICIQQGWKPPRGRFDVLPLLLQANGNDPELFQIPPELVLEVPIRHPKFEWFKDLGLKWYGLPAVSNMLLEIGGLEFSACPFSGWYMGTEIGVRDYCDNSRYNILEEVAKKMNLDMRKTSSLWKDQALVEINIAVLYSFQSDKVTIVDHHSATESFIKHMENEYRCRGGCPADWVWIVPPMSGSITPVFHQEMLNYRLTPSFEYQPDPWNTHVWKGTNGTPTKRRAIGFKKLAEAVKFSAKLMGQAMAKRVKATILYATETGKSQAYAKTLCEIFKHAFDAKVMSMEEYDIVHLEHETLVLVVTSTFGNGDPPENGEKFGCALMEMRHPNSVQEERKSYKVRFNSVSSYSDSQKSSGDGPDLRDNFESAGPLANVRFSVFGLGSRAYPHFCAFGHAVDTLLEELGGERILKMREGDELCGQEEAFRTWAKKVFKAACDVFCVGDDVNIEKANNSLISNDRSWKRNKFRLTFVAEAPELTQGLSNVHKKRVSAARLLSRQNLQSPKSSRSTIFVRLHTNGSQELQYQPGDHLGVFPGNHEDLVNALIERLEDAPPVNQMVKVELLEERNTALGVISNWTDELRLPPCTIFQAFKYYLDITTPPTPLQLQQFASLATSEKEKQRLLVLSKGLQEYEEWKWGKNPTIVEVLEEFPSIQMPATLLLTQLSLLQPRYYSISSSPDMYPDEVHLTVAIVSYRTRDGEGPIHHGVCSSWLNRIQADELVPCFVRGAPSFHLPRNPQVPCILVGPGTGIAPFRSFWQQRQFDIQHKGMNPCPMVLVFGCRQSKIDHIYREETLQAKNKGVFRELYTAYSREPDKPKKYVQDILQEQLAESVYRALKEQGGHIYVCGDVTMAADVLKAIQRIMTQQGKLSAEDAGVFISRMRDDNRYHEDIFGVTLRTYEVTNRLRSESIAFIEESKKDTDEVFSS

On to `N=C(N)NCC1COc2ccccc2O1` (stereo not drawn), for which the Activity in assay [1] and in assay [2] was < 0.1 µM each time.

Turning to `N=C(N)NCC1COC2(CCCCC2)O1` (stereo not drawn), the Activity in assay [1] and in assay [2] was < 0.1 µM in each case.

`N/C(=N/CC1COc2ccccc2O1)NO` (stereo not drawn): the Activity worked out at 0.8 µM in assay [1] and 0.9 µM in assay [2].

In assay [3], `N=C(N)NCCC[C@H](N)C(=O)O` showed an Activity of 14.5 µM.

In the case of `N/C(=N\O)NCCN1CCCCCCC1`, the Activity amounted to 0.3 µM in assay [1] and 0.2 µM in assay [2].

In the case of `N/C(=N/CC1COC2(CCCCC2)O1)NO` (stereo not drawn), the residual activity (usually the signal under treatment as a percentage of the control signal) is 100% in assay [4]; < 2% in assay [5]; 50% in assay [6]; 18% in assay [7]; 30% in assay [8]. Also, the values for the Activity in assay [1] and in assay [2] were 1.2 µM and 1.6 µM, respectively.

With `N=C(N)NCCN1CCCCCCC1`, the Activity in assay [1] and in assay [2] was < 0.1 µM in each case.
